Results gathered from unrelated publications.
Lines come from different studies, so protocols differ.
Read-out: cell growth or viability

Structure (SMILES) | cell line | method | tested at | time | quantity | result
O=C(O)C(Cl)Cl | LoVo | MTT | – | 72 h | IC50 | > 50 µM
Cc1cccc(-n2ncc(Cl)c(Cl)c2=O)c1 | NCI-H2122 | resazurin | – | 96 h | IC50 | 1.15 µM
N.N.[Cl][Pt][Cl] | LoVo | ATP luminescence | – | – | GI50 | 1.7 µg/mL
O=c1c2ccccc2nc(S)n1-c1ccccc1 | LoVo | LDH | 200 µg/mL | 24 h | viability | 63%
COc1c2c(cc3c1OCO3)[C@]13C=C[C@H](OC)C[C@@H]1[N@](C2)C[C@H]3OC(=O)c1ccco1 | A2780 | WST-1 | – | – | IC50 | > 10 µM
O=c1ccc2cc3ccoc3cc2o1 | RD | WST-1 | – | 48 h | IC50 | 28.3 µM
O=C(O)CCCc1ccc(N(CCCl)CCCl)cc1 | A2780 | CCK-8 | – | 48 h | IC50 | > 50 µM
CCCCCCCCCCCCCCCC[N+](C)(C)C | LLC-PK1 | MTT | – | – | IC50 | 6 µM
c1ccc2c(c1)[I+]c1ccccc1-2 | Caco-2 | trypan blue | – | 48 h | IC50 | ~0.01 µM
O=c1ccc2ccc3occc3c2o1 | RD | WST-1 | – | 48 h | IC50 | 12.9 µM
COc1c2c(cc3c1OCO3)[C@]13C=C[C@H](OC)C[C@@H]1[N@](C2)C[C@H]3OC(=O)c1ccoc1 | A2780 | WST-1 | – | – | IC50 | > 10 µM
